Published values collected from several papers.
Each line is one published result; the experiments were not run side by side.
SLC47A2: Multidrug and toxin extrusion protein 2 (SLC47A2, Homo sapiens, UniProt Q86VL8)
BCKDK: Branched-chain alpha-ketoacid dehydrogenase kinase (BCKDK, Homo sapiens, UniProt O14874)
murD: UDP-N-acetylmuramoylalanine--D-glutamate ligase (murD, Escherichia coli K-12, UniProt P14900)
KAT2B: Histone acetyltransferase KAT2B (KAT2B, Homo sapiens, UniProt Q92831)

Structure (SMILES)	target	assay	test system	conditions	IC50 [µM]
CN1CCN(c2ccc(Nc3ncc4cc(C#N)c(=O)n(C5CCCC5)c4n3)cc2)CC1	Serine/threonine-protein kinase PLK2 (PLK2, Homo sapiens, UniProt Q9NYY3)	enzyme activity, inhibitor	–	–	2.17
CN/C(=N/CCSCc1nc[nH]c1C)NC#N	SLC47A2	transporter uptake, inhibitor, radiometric	HEK293	5 min, pH 8.5	3.6
Cc1cnc(-c2ccc(-c3ccc(NC(=O)Nc4c(F)cc(F)cc4F)cc3F)c3c2C(=O)NC3)[nH]1	Tyrosine-protein kinase Yes (YES1, Homo sapiens, UniProt P07947)	enzyme activity, inhibitor	–	–	0.0045
C=C(C)[C@@H]1CCC(C)=C[C@H]1c1c(O)cc(CCC)cc1O	Polyunsaturated fatty acid 5-lipoxygenase (ALOX5, Homo sapiens, UniProt P09917)	enzyme activity, inhibitor	–	–	4.9
CCCCc1nc(C)c(CC(=S)N(C)C)c(=O)n1Cc1ccc(-c2ccccc2-c2nnn[nH]2)cc1	BCKDK	enzyme activity, inhibitor	–	–	51.9
COC(=O)[C@]1(O)C[C@@H](O)[C@@H](O)[C@H](OC(=O)/C=C/c2ccc(O)c(O)c2)C1	Histone deacetylase 8 (HDAC8, Homo sapiens, UniProt Q9BY41)	enzyme activity, inhibitor	–	–	8.22
CCOc1nc2cccc(C(=O)O)c2n1Cc1ccc(-c2ccccc2-c2nnn[nH]2)cc1	BCKDK	enzyme activity, inhibitor	–	–	4.28
CCCC[C@H](NC(=O)[C@H](C)c1c(C)[nH]c2ccc(O)cc12)c1ncc(-c2cc3ccccc3nc2OC)[nH]1	Histone deacetylase 1 (HDAC1, Homo sapiens, UniProt Q13547)	enzyme activity, inhibitor	–	–	0.04
O=[N+]([O-])c1ccc(S(=O)(=O)Oc2ccccc2C=NNS(=O)(=O)c2ccc3ccccc3c2)cc1	murD	enzyme activity, inhibitor, absorbance	–	–	74
O=C1c2ccccc2-c2cccc3cccc1c23	Tyrosine-protein phosphatase non-receptor type 7 (PTPN7, Homo sapiens, UniProt P35236)	enzyme activity, inhibitor, fluorescence	–	–	35
CC(C)c1cccc2c(/C=C/c3ccccc3)cc(-c3ccc(-c4ccc(C(=O)O)cc4)[nH]3)nc12	Retinoic acid receptor gamma (RARG, Homo sapiens, UniProt P13631)	reporter gene, antagonist	–	–	> 3.3
N[C@@H](CC(=O)N1CCN(C(c2ccc(F)cc2)c2ccc(F)cc2)CC1)C(=O)N1Cc2ccccc2C1	Dipeptidyl peptidase 8 (Homo sapiens, UniProt Q6V1X1)	enzyme activity, inhibitor	–	–	0.128
COc1cc(/C=C2\SC(=O)NC2=O)cc(F)c1OCCNc1nc2c(cnn2C2CCCC2)c(=O)[nH]1	High affinity cAMP-specific and IBMX-insensitive 3',5'-cyclic phosphodiesterase 8A (PDE8A, Homo sapiens, UniProt O60658)	enzyme activity, inhibitor	–	–	0.091
CN(C)CCC=C1c2ccccc2CCc2ccccc21	SLC47A2	transporter uptake, inhibitor, radiometric	HEK293	5 min	> 500
COc1ccc(S(=O)(=O)ON=C2C=C(C)C(=O)C(C)=C2)cc1	KAT2B	enzyme activity, inhibitor, radiometric	–	–	34.7
O=C(Nc1ccc(C=NNS(=O)(=O)c2ccc3ccccc3c2)cc1)c1ccccc1Br	murD	enzyme activity, inhibitor, absorbance	–	–	55
CCCCCCCc1ccc(CCc2cccc(O)c2C(=O)O)cc1	KAT2B	enzyme activity, inhibitor, radiometric	–	–	> 200
